# Bioassay records deposited in PubChem BioAssay by several laboratories.
# STAT1 inh = reduces IFN-gamma driven STAT1 reporter signal. AID 920. 200,000 compounds, 0.35% hits. inhibition, % at 5.5 µM. NIH 3T3 STAT1-luciferase reporter, luminescence;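 active means inhibition above a set limit, the mean inhibition across all tested compounds plus 3 SD, cut at about 34% in these data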;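 further: 0% = IFN-gamma with DMSO and 100% = IFN-gamma with 300 µM nifuroxazide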
# STAT1 activator = activators of IFN-gamma induced STAT1 signaling. NIH 3T3 STAT1-luciferase reporter, luminescence; 100% = IFN-gamma alone, no compound. activation (% of control), % at 5.5 µM. 200,000 compounds, 2.6% hits;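 active means activation above the screen-wide mean activation plus 3 SD, cut at about 130% in these data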;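 further: raw ratio to IFN-gamma control signal so 100% means no change and 0% no light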
# STAT3 blocker = STAT3 signaling inhibition | U3A cells, IL-6 STAT3-luciferase reporter, luminescence; host cell line lacks STAT1 | 190,000 compounds, 0.89% hits | inhibition, % at 5.5 µM;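 active means inhibition above the mean inhibition across all screened compounds plus 3 SD, cut at about 44% in these data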;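 further: 0% = DMSO only wells and 100% = 100 µM nifuroxazide control wells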
# STAT3 act = increases IL-6 driven STAT3 reporter signal; U3A cells, IL-6 STAT3-luciferase reporter, luminescence; 100% = signal with IL-6 EC80 alone; activation (% of control), % at 5.6 µM; 190,000 compounds, 0.91% hits; AID 871;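 active means activation above the screen-wide mean of compound activation plus 3 SD, cut at about 130% in these data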;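 further: 0% = background luminescence of wells with medium and substrate only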
#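 Material: STAT1-lacking human U3A cells, STAT3 luciferase reporter | Benchmarks: IL-6-only wells as 100% reference | Probe or stimulus: IL-6 (33 ng/mL) | Timing: Compound 1 h, then IL-6 6 h at 37 °C | Detection: Luminescence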
# KCC2 mod = modulates chloride dependent transport by human KCC2. KCC2 cells, thallium flux FluoZin-2 fluorescence. B-score of Tl+ flux slope (higher = more flux/activation; lower = inhibition) at 10 µM. AID 1456. 190,000 compounds, 2.2% hits. Q9H2X9;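 active means thallium flux slope and its plate-corrected score both differing from the plate sample mean at a set confidence after two filtering rounds, in either direction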;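 further: slope of fluorescence scaled to starting intensity during 10 to 20 s after thallium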
# Target sequence (Q9H2X9 whole entry, looked up): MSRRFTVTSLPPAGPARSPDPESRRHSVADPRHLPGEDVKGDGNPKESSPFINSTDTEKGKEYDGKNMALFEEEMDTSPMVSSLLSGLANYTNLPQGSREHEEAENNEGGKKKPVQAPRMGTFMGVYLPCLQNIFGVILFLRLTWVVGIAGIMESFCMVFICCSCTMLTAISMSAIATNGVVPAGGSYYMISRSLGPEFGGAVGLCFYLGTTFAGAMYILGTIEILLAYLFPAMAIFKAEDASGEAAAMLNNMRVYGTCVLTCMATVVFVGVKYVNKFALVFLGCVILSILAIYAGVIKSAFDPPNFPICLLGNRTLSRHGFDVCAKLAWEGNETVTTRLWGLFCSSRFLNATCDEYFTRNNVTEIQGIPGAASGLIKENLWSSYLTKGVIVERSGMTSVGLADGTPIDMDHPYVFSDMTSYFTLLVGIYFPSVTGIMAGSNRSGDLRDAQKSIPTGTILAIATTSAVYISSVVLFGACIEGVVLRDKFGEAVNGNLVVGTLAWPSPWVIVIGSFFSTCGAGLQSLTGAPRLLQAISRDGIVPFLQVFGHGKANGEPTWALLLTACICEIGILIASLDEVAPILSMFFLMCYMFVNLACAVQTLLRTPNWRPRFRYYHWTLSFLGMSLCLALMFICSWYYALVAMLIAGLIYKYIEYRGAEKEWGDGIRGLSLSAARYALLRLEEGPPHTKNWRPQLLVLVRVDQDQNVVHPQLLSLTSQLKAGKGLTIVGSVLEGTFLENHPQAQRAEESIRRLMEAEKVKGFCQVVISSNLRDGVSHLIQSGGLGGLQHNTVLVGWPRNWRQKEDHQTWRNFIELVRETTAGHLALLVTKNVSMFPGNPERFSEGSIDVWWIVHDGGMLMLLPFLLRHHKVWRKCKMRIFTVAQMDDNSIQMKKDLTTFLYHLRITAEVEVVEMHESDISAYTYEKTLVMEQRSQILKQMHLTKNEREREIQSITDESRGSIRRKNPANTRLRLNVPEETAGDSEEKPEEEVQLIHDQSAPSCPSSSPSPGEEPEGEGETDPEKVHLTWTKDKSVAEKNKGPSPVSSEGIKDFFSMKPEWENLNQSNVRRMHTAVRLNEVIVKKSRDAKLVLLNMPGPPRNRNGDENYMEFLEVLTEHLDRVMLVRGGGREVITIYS
# HSV replic up = increases HSV replication in cells. HSV replication augmentation in cells, fold increase. maximum fold increase. 220,000 compounds, 0.005% hits. AID 1956; in the data active means maximum fold increase above about 1.5; inconclusive means no clear call, values can overlap the other calls; tested in PC3 cells
# KCC2 sec1 = KCC2 (human) modulation, secondary assay; shares compounds with KCC2 mod; 3,700 compounds, 15% hits; normalised thallium flux (F/F0 slope) at 10 µM; AID 1713; HEK293-KCC2, thallium flux, FluoZin2 fluorescence; active compounds read high;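 active means thallium flux slope above the same plate's solvent-only control mean plus 3 SD; inconclusive means the two replicate wells disagree; inactive means no significant difference from solvent-only control wells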
# KCC2 bumet counter = bumetanide-insensitive thallium flux in KCC2 cells with ouabain, counter-screen; shares compounds with KCC2 mod; HEK293-KCC2 + bumetanide/ouabain, thallium flux FluoZin2; active compounds read high; normalized thallium flux at 10 µM; 3,700 compounds, 49% hits; AID 1714;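 active means thallium entry rate above the same plate's blocked-transporter control wells by more than 3 SD; inconclusive means the two repeat wells disagree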;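 further: raw slope of fluorescence over initial fluorescence between 10 and 20 s after thallium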
# KCC2 secondary2 = KCC2 (human) modulation, second secondary assay; normalized thallium flux at 10 µM; 3,700 compounds, 23% hits; AID 1715; HEK293-KCC2, thallium flux FluoZin2 fluorescence; actives lie on both sides; F/F0 rise rate, 10–20 s post-thallium; shares compounds with KCC2 mod;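 active means thallium flux slope more than 3 SD above or below the plate's solvent-only control mean, mostly below; inconclusive means the two repeat wells disagreed; inactive means no significant shift from solvent-only controls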;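 further: raw slope with 0.1% DMSO as baseline and bumetanide as block control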
# HEK counter1 = acts in parental HEK cells, KCC2 counter-screen | shares compounds with KCC2 mod | HEK293 parental cells, thallium flux FluoZin2, ouabain; baseline-ratio fluorescence slope, 10–20 s after thallium | thallium flux rate (normalised fluorescence) at 10 µM | 3,700 compounds, 46% hits;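 active means thallium flux rate significantly above the same plate's solvent-only control wells, beyond their mean plus 3 SD; inconclusive means the two replicate wells gave conflicting results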
# KCC2 retest ouab = KCC2 (human) modulation, ouabain retest; HEK293-KCC2, thallium flux FluoZin2 fluorescence; bidirectional: low = inhibitor, high = activator; shares compounds with KCC2 mod; raw Tl+ flux slope (below DMSO = inhibition, above = activation) at 10 µM; 3,700 compounds, 48% hits;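 active means thallium flux slope beyond 3 SD from same-plate DMSO control mean in most replicates, usually higher, sometimes lower; inconclusive means repeat tests gave conflicting results; inactive means no significant difference from controls in most replicates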;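 further: slope of initial-normalized fluorescence between seconds 10 and 20 after thallium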
# HEK293 Tl flux2 = parental HEK flux effect, counter-screen 2; shares compounds with KCC2 mod; HEK293 parental, thallium flux FluoZin-2 fluorescence slope; thallium flux slope at 10 µM; 3,700 compounds, 33% hits; AID 1718;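 active means thallium flux slope above the same plate's solvent-control mean plus 3 SD in both duplicate wells; inconclusive means duplicate wells that disagreed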;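 further: run without ouabain in cells lacking the KCC2 cotransporter; slope of fluorescence scaled to its starting value between 10 and 20 s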
# Active calls of the source: *; i = inactive; ? = inconclusive; nt = no result shown. Rows were chosen to be rich in hits. Some 5.5% of all compounds tested hit in one or more screens of this group.
SMILES,STAT1 inh,STAT1 activator,STAT3 blocker,STAT3 act,KCC2 mod,HSV replic up,KCC2 sec1,KCC2 bumet counter,KCC2 secondary2,HEK counter1,KCC2 retest ouab,HEK293 Tl flux2
Cc1ccc(C(=O)CSc2nnc(-c3c[nH]c4ccccc34)o2)cc1,4.0,96.5,2.6,100.2,nt,i,nt,nt,nt,nt,nt,nt
CC(C)CCNC(=O)C1CCN(c2nc3ccccc3o2)CC1,0.3,99.7,-1.7,103.7,-0.215,i,nt,nt,nt,nt,nt,nt
CCCc1oc2c(c(=O)c1CC)C(=O)CC(C)(C)C2,4.5,95.9,5.3,97.9,nt,i,0.0158,0.00461,0.0284,?,0.0151,0.0105
CCOC(=O)N1CCN(c2nc3ccccc3nc2C(C#N)S(=O)(=O)c2ccc(C)cc2)CC1 (centres undefined),0.9,99.2,2.7,98.4,nt,nt,0.0105,0.00615,0.0273*,?,?,?
CCCCSc1nc(C)cc(SCC(=O)N/N=C/c2ccccc2)n1,20.5,80.7,-2.5,114.1,1.46,i,nt,nt,nt,nt,nt,nt
CN=c1scc(-c2ccc(F)cc2)n1/N=C/c1ccc(O)c(O)c1,47.3*,55.3,-3.5,103.9,-4.19*,i,0.00478,0.00508,0.0231*,0.00688,0.0147*,?
COc1cc(NC(=O)CSc2ncnc3scc(-c4ccccc4)c23)c(C(=O)O)cc1OC,-3.9,102.2,-8.4,108.5,-0.0743,i,nt,nt,nt,nt,nt,nt
Cc1oc(-c2cc(F)ccc2F)nc1CN1CCN(c2cnccn2)CC1,7.8,92.4,4.3,101.2,-5.04*,i,0.0113,0.00604,0.0304,0.00758,0.0646,?
CC(NC(=O)c1sc2ccccc2c1Cl)C1CCCO1 (centres undefined),-28.0,125.0,-5.9,104.9,0.583,i,nt,nt,nt,nt,nt,nt
COc1cc2[nH]c(=S)n(C3CC3)c(=O)c2cc1OC,-21.3,117.7,10.4,94.3,-1.32,i,nt,nt,nt,nt,nt,nt
COc1cc(OC)c(C2=NOC(C(=O)NCCc3ccccc3)C2)cc1Cl (centres undefined),0.2,99.8,17.0,90.1,nt,i,0.00644,0.00426,0.0259*,0.00702,?,0.00984
O=C(CCn1c(=O)c2ccccc2n(Cc2cccc([N+](=O)[O-])c2)c1=O)N1CCc2ccccc2C1,-1.4,103.6,-6.1,102.8,-3.13*,i,0.00683,0.00466,0.0338,0.00671,0.0178*,0.0109
CCc1ccccc1NC(=S)NNC(=O)c1ccccc1Cl,-9.2,108.7,11.4,97.9,3.21*,i,0.017,0.0117*,0.0305,0.0115*,0.0191,0.0135*
O=C(N/N=C/c1cc2c(cc1[N+](=O)[O-])OCO2)c1ccccn1,2.6,97.7,-4.9,113.2,-0.923,i,nt,nt,nt,nt,nt,nt
C=CCn1c(SCc2ccc(C(=O)O)cc2)nc2sc(C)c(C)c2c1=O,nt,nt,nt,nt,46.3*,i,0.0212*,0.0533*,?,0.0348*,0.0498*,0.014*
COc1cc(OC)c(OC)cc1/C=C/c1cc(C(F)(F)F)[nH]c(=O)n1,7.5,92.0,11.1,93.7,-4.68*,i,?,-0.00192*,?,0.003*,0.0115*,0.00505*
CC(=O)OCC1OC(OC(C)=O)C(NC(=O)c2cccnc2)C(OC(C)=O)C1OC(C)=O (centres undefined),-6.2,105.6,-7.4,104.0,-3.05,i,nt,nt,nt,nt,nt,nt
O=C(CN1C(=O)CSc2ccc(S(=O)(=O)N3CCOCC3)cc21)NCCCN1CCc2ccccc2C1,-1.7,98.9,-0.3,104.4,-0.362,i,nt,nt,nt,nt,nt,nt
NC(=O)c1sc(-c2ccsc2)cc1NS(=O)(=O)c1ccc(C(F)(F)F)cc1,nt,nt,nt,nt,-5.39*,i,0.00739,0.00605,0.0296,0.00694,0.0118*,0.0107
COC(=O)CC1C(=O)NCCN1C(=O)CSc1nc2ccccc2c(=O)n1CC(C)C (centres undefined),5.5,94.5,-0.3,103.6,21.9*,i,0.00666,0.0351*,0.04*,0.0324*,0.0375*,0.0265*
COc1ccc(CNC(=O)c2csc(Cc3ccc(OC)cc3)n2)cc1,6.2,94.4,2.6,102.6,nt,i,nt,nt,nt,nt,nt,nt
CCOc1ccc(OCC)c(NC(=O)C2CCCN(c3nc(C)cc(C)n3)C2)c1 (centres undefined),4.7,94.5,1.6,104.2,-3.75*,i,0.00604,0.00409,?,0.00572*,0.0139*,?
COc1ccccc1N1CCN(C(=S)NC(=O)/C=C/c2ccc(F)cc2)CC1,nt,nt,nt,nt,26.9*,i,0.00554,0.0394*,0.0336,0.0155*,0.0315*,0.0181*
O=C(Cc1ccc(-n2cccc2)cc1)NC1CCCCCC1,-2.9,102.6,10.3,93.8,-4.16*,i,0.00651,0.00439,?,0.00715,0.0157,0.0103
CC(C)(C)NC(=O)C(=O)NNC(=O)c1ccccc1,-2.8,102.5,12.4,94.9,3.69*,nt,0.0187*,0.034*,0.0351,0.0172*,0.0293,0.0118*
Nc1nc(SCC(=O)N2N=C(c3ccc(Cl)cc3)CC2c2ccco2)n[nH]1 (centres undefined),nt,nt,nt,nt,-1.42,i,nt,nt,nt,nt,nt,nt
CCN1C=C(Cc2cccs2)C2=C(C1)C(c1cccs1)C(C#N)=C(N)O2 (centres undefined),4.2,96.1,7.7,95.0,-0.797,i,nt,nt,nt,nt,nt,nt
O=C(NC(=S)Nc1ccc(CN2CCOCC2)cc1)c1ccco1,nt,nt,nt,nt,11.1*,i,?,0.0341*,0.0338,0.0135*,0.0391*,0.0124*
CCOc1ccc(NC2c3ccccc3C(=O)N2Cc2ccco2)cc1 (centres undefined),8.1,92.7,21.2,86.7,-4.2*,i,0.00708,0.00546,0.028,0.00505*,0.0156*,0.0086
c1ccc(C2Oc3ccccc3C3CC(c4cccs4)=NN32)cc1 (centres undefined),-4.4,104.0,-4.8,99.8,9.34*,i,0.0101,0.0458*,0.0373,0.0598*,0.0546*,0.0197*
